Tested on: HeLa
Assay: Cytotoxicity against human HeLa cells after 72 hrs by MTT assay
Assay type: functional, cell-based
Summary of the method: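 HeLa cells grown in DMEM with 10% FBS, 2 μg/mL gentamycin and 2 μg/mL antibiotic-antimycotic at 37 °C under 5% CO2. Seeded at 1 × 10^4 cells/mL and preincubated 24 h. Sample added, then incubated 72 h. MTT (1 mg/mL saline) added for 3 h. Supernatant discarded, formazan dissolved in DMSO, absorbance read for IC50. Adriamycin was the positive control.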

SMILES	IC50 [nM]
C#C[C@H](O)/C=C/CCCCCCCCC/C=C\CCCCCCCCC/C=C/[C@@H](O)C#C	500
C#C[C@H](O)/C=C/CCCCCCCCC/C=C\CCCCCCCCCCC/C=C/[C@@H](O)C#C	260
C#C[C@H](O)/C=C/CCCCC/C=C\CCCC/C=C\CCCCCCCCC/C=C/[C@@H](O)C#C	260
C#C[C@H](O)/C=C/CCCCCCC/C=C\CCCC/C=C\CCCCCCCCC/C=C/[C@@H](O)C#C	100
C#C[C@H](O)/C=C/CCCCCCCCC/C=C\CCCC/C=C\CCCCCCCCC/C=C/[C@@H](O)C#C	80
C#C/C=C\[C@@H](O)CCCCCCCCCCC/C=C\CCCCCCCCC/C=C/[C@@H](O)C#C	340
COc1cccc2c1C(=O)c1c(O)c3c(c(O)c1C2=O)C[C@@](O)(C(=O)CO)C[C@@H]3O[C@H]1C[C@H](N)[C@H](O)[C@H](C)O1 [DOXORUBICIN]	1640
